Laboratory results: PubChem BioAssay AID540295 (The Scripps Research Institute Molecular Screening Center, 2011)
The campaign covered roughly 360,000 compounds. About 1,700 (0.47%) were called active.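 Rule for the calls: active = inhibition above its plate's cutoff, the mean of tested wells on that plate plus 3 SD (cut at about 29% in these data); inactive = the rest.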 Shown is part of a subset that was picked to be rich in actives.

The compounds below were run against Melanocortin receptor 4 (Homo sapiens) (UniProt P32245) (assay: blockers of MC4R Gs-cAMP response – cell-based, TR-FRET, antagonist arm of biased-ligand search, primary screen (AID 540295;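 note: 0% = Melanotan II alone and 100% = Melanotan II plus saturating MCL0020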)). Conditions: MC4R-expressing cells, MTII-stimulated cAMP, LANCE TR-FRET; at 6.5 µM; active compounds read high.
Chain of Melanocortin receptor 4 (Homo sapiens) (P32245 whole entry, looked up): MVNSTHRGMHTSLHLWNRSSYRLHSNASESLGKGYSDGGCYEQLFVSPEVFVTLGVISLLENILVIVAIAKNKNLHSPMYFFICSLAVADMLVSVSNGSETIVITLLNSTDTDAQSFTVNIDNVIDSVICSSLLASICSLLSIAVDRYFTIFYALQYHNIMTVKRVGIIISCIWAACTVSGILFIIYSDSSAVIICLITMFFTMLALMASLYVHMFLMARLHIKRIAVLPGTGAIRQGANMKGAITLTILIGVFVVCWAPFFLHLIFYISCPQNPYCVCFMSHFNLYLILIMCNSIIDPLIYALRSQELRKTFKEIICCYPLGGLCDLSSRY
Method in brief: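 System: U2OS-MC4R stable cell line; Technique: Eu-cAMP/anti-cAMP TR-FRET, emission 671 nm; Repeats: single well per compound; Also added: Melanotan II; Dosing: one concentration, 6.5 µM nominal; Schedule: 30-min compound, 1-h challenge, 1-h detection, room temperature.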
COc1cccc(N2C(=O)NC(=O)/C(=C\c3ccc([N+](=O)[O-])s3)C2=O)c1 was tested, and the inhibition was 28.6% (active).
For c1ccc(CCNC2CCCCCC2)cc1, the inhibition was 17.4% (inactive).
Cc1cccc(N2C(=O)NC(=O)/C(=C\c3cnn(-c4ccccc4)c3)C2=O)c1 was tested, and the inhibition was 35.2% (active).
With CCN1CCN(c2ccc([N+](=O)[O-])cc2C#N)CC1 the inhibition was -10.7% (inactive).
CC(C)c1c(CN(C)C(C)Cc2ccccc2)n(C)n(-c2ccccc2)c1=O (stereo not given) was tested, and the inhibition was 10.7% (inactive).
For CC(=O)c1c(O)n(C2CCCCCC2)c(=O)[nH]c1=O, the inhibition was 2.26% (inactive).
With Cc1c(C(=O)O)cccc1-n1c(C)cc(/C=C2\C(=O)NC(=O)N(c3ccc4c(c3)OCO4)C2=O)c1C the inhibition was 5.16% (inactive).
In the case of O=C(N/N=C/c1c(O)n(C2CC2)c(=S)[nH]c1=O)c1ccccc1Cl, the inhibition is reported as 20.1% (inactive).
For O=C(NC(=S)N1C[C@H]2C[C@H](C1)c1cccc(=O)n1C2)c1ccc(F)cc1, the inhibition was 7.13% (inactive).
With COc1cc(OC)cc(C2(C#N)CCN(C)CC2)c1 the inhibition was 17% (inactive).
